# Assay results as given in paper PMC4254804 (Nature communications, 2014).
# Molecular target: TopBP1 (Homo sapiens, UniProt Q92547)
# Type: biochemical
# Method in brief: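 E. coli BL21-expressed (0.1 mM IPTG) TopBP1-BRCT7/8, GST cleaved off with PreScission, 2 μg preincubated with compound in NETN-A (50 mM NaCl, 1 mM EDTA, 20 mM Tris, 0.5% NP-40), 3 h, 4°C, rotating. Then 2 μg biotin-pS1159 peptide (non-phospho peptide control; streptavidin-Sepharose) or GST-p53-DBD (GST control; glutathione-Sepharose) added, 3 h, 4°C. Six NETN-B washes; SDS-PAGE, anti-TopBP1 immunoblot.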
# TopBP1, sequence (Q92547 1264-1493 limits assumed): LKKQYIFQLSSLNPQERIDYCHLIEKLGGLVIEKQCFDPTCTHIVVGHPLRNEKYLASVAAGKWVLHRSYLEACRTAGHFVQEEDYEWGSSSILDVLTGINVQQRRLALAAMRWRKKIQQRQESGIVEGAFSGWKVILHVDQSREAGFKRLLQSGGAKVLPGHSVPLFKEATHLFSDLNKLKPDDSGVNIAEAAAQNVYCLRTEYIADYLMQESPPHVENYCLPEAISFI
smiles,measurement,value
O=C(O)CN(CC(=O)O)Cc1cc2c(cc1O)Oc1cc(O)c(CN(CC(=O)O)CC(=O)O)cc1C21OC(=O)c2ccccc21 [calcein],Pulldown competition with purified proteins: biotin-pS1159 peptide streptavidin,submicromolar
